# Source: PubChem BioAssay (The Scripps Research Institute Molecular Screening Center)
# S1P4 antagonist = S1P4 receptor antagonists, primary screen, cell-based | AID 1510, 2009 | inhibition, % at 4.98 µM | 220,000 compounds, 0.26% hits | S1P4-expressing cells, antagonist mode, reporter read-out; in the data active = inhibition above about 29%
# S1P4 ag = S1P4 receptor agonists, primary screen, cell-based; AID 1509, 2009; S1P4-expressing cell line, agonist reporter assay; 220,000 compounds, 0.35% hits; Sphingosine 1-phosphate receptor 4 (Homo sapiens), O95977; activation, % at 4.98 µM; in the data active = activation above about 11%
# NPY2 pot ag = NPY-Y2 potentiators or agonists, primary screen, cell-based; Neuropeptide Y receptor type 2 (Homo sapiens), P49146; cells expressing NPY-Y2, potentiator/agonist read-out; activation, % at 3.6 µM; 220,000 compounds, 0.45% hits; in the data active = activation above about 27%;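 note: cells stimulated with NPY near EC25 plus isoproterenol at EC100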
# NPY-Y1 PAM-ag = NPY-Y1 receptor potentiators or agonists, primary screen, cell-based; Neuropeptide Y receptor type 1 (Homo sapiens), P25929; NPY-Y1 expressing cells, potentiator/agonist activation; activation, % at 3.6 µM; 220,000 compounds, 0.37% hits; in the data active = activation above about 33%, passing the limit was not always enough;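 note: cells stimulated with NPY at EC10 then isoproterenol at EC100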
# Target sequence (P25929 whole entry, looked up): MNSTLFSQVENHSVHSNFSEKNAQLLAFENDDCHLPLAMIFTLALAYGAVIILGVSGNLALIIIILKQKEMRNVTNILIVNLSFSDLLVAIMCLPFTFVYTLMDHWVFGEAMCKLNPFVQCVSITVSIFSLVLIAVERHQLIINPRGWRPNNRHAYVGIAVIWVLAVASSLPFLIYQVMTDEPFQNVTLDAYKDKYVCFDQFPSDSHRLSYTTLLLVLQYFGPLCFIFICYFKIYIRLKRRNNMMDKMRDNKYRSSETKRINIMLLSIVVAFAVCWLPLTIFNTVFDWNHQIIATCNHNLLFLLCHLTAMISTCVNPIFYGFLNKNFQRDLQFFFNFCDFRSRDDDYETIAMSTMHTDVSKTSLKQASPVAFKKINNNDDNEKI
# NPY Y2 blocker = NPY-Y2 receptor antagonists, primary screen, cell-based; inhibition, % at 2.7 µM; Neuropeptide Y receptor type 2 (Homo sapiens), P49146; NPY-Y2 expressing cells, antagonist mode; 140,000 compounds, 0.99% hits
# NPY-Y1 antag = NPY-Y1 receptor antagonists, primary screen, cell-based | inhibition, % at 3.6 µM | HEK293-CNG Y1 cells, membrane potential fluorescence; NPY at EC95, then isoproterenol | 200,000 compounds, 1% hits | AID 1040, 2008;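 active = inhibition above the campaign mean inhibition of all tested compounds plus 3 SD, cut at about 20% in these data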
#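 Test system: HEK293 cells co-expressing NPY Y1 receptor and cyclic-nucleotide gated channel; Also added: NPY (25 nM), isoproterenol (1 µM), Ro 20-1724 (25 µM); Compound dosing: one concentration, 3.6 µM, in 0.4% DMSO; Timing: dye 3 h, compound 60 min room temperature, stimulation 45 min; Technique: Membrane-potential fluorescent dye readout.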
# NPY1 antag conf = NPY-Y1 receptor antagonists, retest of hits, confirmation, HEK293-CNG cells, membrane potential fluorescence, triplicate; shares compounds with NPY-Y1 antag; cAMP; NPY challenge against isoproterenol-raised cAMP; inhibition, % at 3.6 µM; 1,200 compounds, 21% hits; AID 1254, 2008; in the data active = inhibition above about 20%
# NPY-Y2 antag ct = NPY-Y2 receptor antagonists, selectivity check, confirmation, counter-screen for NPY-Y1 antagonist project, HEK293-CNG cells, membrane potential fluorescence, triplicate; 1,200 compounds, 28% hits; antagonism; cells given NPY, then isoproterenol; inhibition, % at 3.6 µM; AID 1255, 2008; shares compounds with NPY-Y1 antag
# Numbers stand for hits; i = inactive; nt = not tested or not shown. An excerpt weighted towards active compounds, which were near 2.4% of everything screened. Cut-off read from the data, not from the text of the source, unless noted: active = inhibition above about 17%; inactive = the rest.
SMILES,S1P4 antagonist,S1P4 ag,NPY2 pot ag,NPY-Y1 PAM-ag,NPY Y2 blocker,NPY-Y1 antag,NPY1 antag conf,NPY-Y2 antag ct
COc1cccc(OCC(=O)Nc2ccccc2-c2ccccc2)c1,i,i,i,i,nt,24,i,i
CCCOc1cccc(C2C(C(=O)c3cccs3)=C(O)C(=O)N2Cc2cccnc2)c1 (configuration not stated),i,i,i,i,nt,nt,nt,nt
Cc1cc(N2CCCCC2)nc(-c2ccc(Br)cc2)n1,i,i,i,i,nt,i,nt,nt
Cc1ccc(-c2cc(C(=O)Nc3cc(C)on3)c3ccccc3n2)c(C)c1,i,i,i,i,i,35,29,51
Cn1c(C(=O)N(Cc2ccccc2)Cc2cccs2)cc2sccc21,i,i,i,i,i,21,i,i
COc1ccc2c(c1)c(C(O)CN1CCC(Cc3ccccc3)CC1)c(C)n2C (configuration not stated),i,i,i,i,i,21,i,i
COc1cccc(C2CC(c3ccccc3Cl)Nc3ncnn32)c1 (configuration not stated),i,i,i,i,i,i,nt,nt
Cc1ccccc1CN(C)C(C)C(=O)Nc1ccccc1F (configuration not stated),i,i,i,i,nt,22.7,i,i
CCCCCCn1c2c(c(=N)c3c1CCC3)CCC2,i,i,i,i,i,24,29,i
CCCCN(C)C(=O)Cc1c(OC)ccc2cc(Br)ccc12,i,i,i,i,i,21,i,i
S=c1nc[nH]c2c1[nH]c1ccccc12,i,i,i,i,i,39,i,i
CC(=O)c1c(OC(=O)c2ccc(C)cc2)c2ccccc2n1C,i,i,i,i,i,34,i,i
CCN(CC)c1ncc(C#N)c(N)n1,i,i,i,i,nt,nt,nt,nt
O=C(COc1ccc([N+](=O)[O-])cc1)Nc1ccc(CN2CCOCC2)cc1,i,i,i,i,nt,i,nt,nt
COc1cnc(-c2ccccn2)nc1Oc1ccccc1Cl,i,i,i,i,i,i,nt,nt
CCc1nn2c(NCCOC)cc(C)nc2c1-c1ccc(F)cc1,i,i,i,i,nt,i,nt,nt
NC(=O)/C(=C/c1ccco1)NC(=O)/C=C/c1ccccc1,i,i,i,i,i,i,nt,nt
CN(C)c1ccc(N=C/C=C2/N(C)c3ccccc3C2(C)C)cc1,i,i,i,i,i,i,nt,nt
CCOC(=O)CSc1nc(-c2ccccc2)nc2ccc(F)cc12,i,i,i,i,i,23,i,i
COC(/C=C/Nc1ccc(OC)cc1)=C(C#N)C#N,i,i,i,i,i,40,i,i
O=C(/C=C/Sc1ccc(C(F)(F)F)cn1)c1ccccc1,i,i,i,i,nt,nt,nt,nt
Cc1cccc(NC(=O)c2cc(-c3ccccn3)nc3ccccc23)c1C,i,i,i,i,nt,39,25,23
CCOc1ncccc1C(=O)N1CCN(c2cccc(C)c2C)CC1,i,i,i,i,nt,24,i,i
CCCC(=Nc1ccccc1OC)C1=C(O)CC(c2ccccc2)CC1=O (configuration not stated),i,i,i,i,i,i,nt,nt
CCOC(=O)C1(CC2CCCCO2)CCN(C2CCSCC2)CC1 (configuration not stated),i,i,i,i,nt,34,i,i
SMILES,S1P4 antagonist,S1P4 ag,NPY2 pot ag,NPY-Y1 PAM-ag,NPY Y2 blocker,NPY-Y1 antag,NPY1 antag conf,NPY-Y2 antag ct
Cc1ccc2[nH]c3c(=O)n4c(nc3c2c1)SCC4,i,i,i,i,nt,i,nt,nt
CCCCCCCC(O)CC(CC1CCCCC1)C(=O)NN (configuration not stated),i,i,i,i,i,i,nt,nt
Cc1csc(NC(=O)c2cc(-c3ccccc3)nc3ccccc23)n1,i,i,i,i,i,22,i,i
CCN(CC)S(=O)(=O)c1cc(NC(=O)COC(=O)c2ccc(NC(=O)CC#N)cc2)ccc1C,i,i,i,i,nt,i,nt,nt
CC(C)c1nnc(NC(=O)c2cccc(NC(=O)C(F)(F)F)c2)s1,i,i,i,i,nt,i,nt,nt
Oc1ccccc1CNCCCNCc1ccccc1O,i,i,i,i,i,30,i,i
NNC(=O)c1cc2cc3ccccc3nc2s1,i,i,i,i,nt,i,nt,nt
Cc1cc(-c2ccccc2)nc(Oc2ccc(C(C)(C)C)cc2)c1S(C)(=O)=O,i,i,i,i,i,23.4,i,i
COc1ccc(CN2CCN(C(C)C)C(CCO)C2)cc1Cn1cccn1 (configuration not stated),i,i,i,i,nt,i,nt,nt
COCCCNc1nc(SCc2ccccc2)nc2sc3c(c12)CCC3,i,i,i,i,i,21,30,46
CCOc1ccccc1NC(=O)C(NCC1(N2CCCCC2)CCCCC1)c1ccccc1 (configuration not stated),i,i,i,i,nt,34,31,30
Cc1ccc2sc(N(CCCN(C)C)C(=O)CN3C(=O)c4ccccc4C3=O)nc2c1C,i,i,i,i,nt,i,nt,nt
CC(/C=N/NC(=O)c1n[nH]c2c1CCC2)=C\c1ccccc1,i,i,i,i,i,22,i,17
CC(C)(C)n1nnnc1C(c1ccc(C(F)(F)F)cc1)N(Cc1ccccc1)Cc1ccco1 (configuration not stated),i,i,i,i,i,47,29,i
COc1ccc(OC)c(-c2csc(NC(=O)c3ccc4c(c3)OCO4)n2)c1,i,i,i,i,nt,i,nt,nt
COC(=O)c1cc2c(C(F)(F)F)nn(C)c2s1,i,i,i,i,nt,nt,nt,nt
Cc1nc(SCc2cccc(Oc3ccccc3)c2)n[nH]1,i,i,i,i,i,23.4,i,34.3
Cc1cc(C)c(S(=O)(=O)N2CCCCC2)c(C)c1N(C)S(=O)(=O)c1ccc(Cl)cc1,i,i,i,i,i,i,nt,nt
Cc1cccn2c(CN[C@@H]3CCCC[C@H]3c3ccccc3)c(C(=O)N3CCOCC3)nc12,i,i,i,i,nt,26,i,i
CC1CCC(C(C)C)C(OC(=O)Cn2c(-c3ccc(Br)cc3)[n+](C)c3ccccc32)C1 (configuration not stated),i,i,i,i,nt,44,37,41
Cc1ccc(-c2csc(Nc3ccccc3)[n+]2CCc2ccccc2)cc1,i,i,i,i,nt,22,i,18
CCOc1ccccc1CN1CCN(Cc2ccc(C)o2)CC1CCO (configuration not stated),i,i,i,i,nt,i,nt,nt
Cc1cc2cc(C)c(NCCNC(=O)c3ccccc3F)nc2cc1C,i,i,i,i,nt,32,i,29
CCCC(c1nnnn1Cc1cccs1)N1CCN(C2CCCC2)CC1 (configuration not stated),i,i,i,i,i,24.9,i,i
